One test concerns the target dopamine receptors. The settings on record: cited from earlier work.
In test [1] the target is T1, NTMT1 (Homo sapiens, UniProt Q9BV86).
T1 sequence (Q9BV86 1-222): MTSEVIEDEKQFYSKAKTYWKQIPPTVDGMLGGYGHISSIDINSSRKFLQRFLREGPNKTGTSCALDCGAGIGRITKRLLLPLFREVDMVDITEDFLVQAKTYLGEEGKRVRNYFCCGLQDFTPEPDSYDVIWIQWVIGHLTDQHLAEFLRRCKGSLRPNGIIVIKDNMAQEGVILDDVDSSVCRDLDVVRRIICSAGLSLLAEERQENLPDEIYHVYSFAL
As to the kind of experiment: SAHH-coupled ThioGlo3 fluorescence assay, 1536-well. It is filed as biochemical. The settings on record: IC50, Epigenetic Library qHTS, 1 nM to 57 μM. A digest of the protocol:
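Final mix of His-NTMT1 125 nM, SAHH 10 μM, SAM 100 μM and ThioGlo3 15 μM in 25 mM Tris pH 7.5, 10 mM KCl, 0.01% Triton X-100. Test compounds were pin-transferred in qHTS dilution series, then SPKRIA peptide was added to 1 μM final (4 μL). Incubation was 30 min, read at Ex 340/Em 450. Fluorescence change from the initial read was normalized plate-wise to DMSO and Ac-RCC1-10 controls.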
For orientation: In qHTS, concentration-response curves come from the screen itself.

Test [2] deals with T1, NTMT1. As to the kind of experiment: MTase-Glo luminescence assay, 1536-well. The test is classed as biochemical. The settings on record: IC50, Epigenetic Library qHTS, 1 nM to 57 μM. The essentials:
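His-tagged NTMT1 was expressed with IPTG induction at 15 °C overnight and purified on Ni-NTA. It was used at 125 nM final with 100 μM SAM in 4 μL wells. Optimized SAHH-ThioGlo3 conditions served as the starting point, with kit reagents at recommended concentrations. SAH was converted to ADP and read by luminescence. Data were normalized plate-wise to DMSO and Ac-RCC1-10 controls, then fitted to concentration-response curves.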

Test [3] addresses T1, NTMT1. The experiment in a line: MALDI-MS methylation inhibition assay. The test is classed as biochemical. The settings on record: data not shown.
For test [4], the target named is cyclin-dependent kinase 1 (CDK1)/cyclin B. The settings on record: cited from earlier work.
Test [5] concerns NTMT1. The settings on record: cited from earlier work.

The source of these data is paper PMC7429283 (ACS combinatorial science, 2020).

As to `N[C@@H]1CCc2cc(O)c(O)cc2C1` [6,7-ADTN], on dopamine receptors, the IC50 (commonly the midpoint of a concentration-inhibition curve) was 1.7 nM.
As for `[N-]=[N+]=Nc1nc2c(N)ncnc2n1[C@@H]1O[C@H](CO)[C@@H](O)[C@H]1O` [8-Azidoadenosine], the 50% inhibitory concentration (IC50) against NTMT1 [1] and against NTMT1 [2] was 17.1 to 24.3 µM in each case. Further, the “inhibition in MS testing” value against NTMT1 [3] is “no inhibition”.
Consider `CCn1cnc2c(Nc3cccc(Cl)c3)nc(N[C@@H]3CCCC[C@@H]3N)nc21` [CGP 74514A], for which the IC50 in test [4] was 31 nM.
On to `COc1cc2nc(N3CCCC3)nc(NC3CC3)c2cc1OC` [NCGC00249822], for which, at NTMT1 [3], the “inhibition in MS testing” value is listed as “no inhibition”.
Turning to APKRQSPLPP, the Michaelis-Menten constant (Km) (commonly the concentration of substrate that gives half-maximal velocity) in the test with NTMT1 [5] is 2000 nM.
In the case of GPKRIA, the Km with NTMT1 [5] is 500 nM.
